Source: PubChem BioAssay (Columbia University Molecular Screening Center)
Shown is part of a subset that was picked to be rich in hits.
INS promoter act: TRM-6 insulin promoter activation | TRM-6 cells, insulin promoter eGFP reporter, imaging; plate-scaled: unstimulated 0, stimulated control 100 | activation, % at 2 µM | 130,000 compounds, 0.81% hits | AID 1296;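 active = activation at 2 µM above a set limit, confirmed on inspection of the cell images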;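 note: share of cells whose green reporter signal exceeds an intensity cutoff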
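material = TRM-6 human fetal islet cells, insulin promoter–eGFP reporter | input = 1,000 TRM-6 cells seeded per well | benchmarks = stimulated versus unstimulated wells as plate controls | measured by = automated fluorescence imaging of paraformaldehyde-fixed, Hoechst-counterstained cells, green channel | schedule = compound exposure 48 h, 37 °C | reagent = tamoxifen at 0.75 µM added at seeding for reporter induction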
Starred values were filed as active, the others as inactive; [ ] = another dose, or the depositor's remark.

SMILES | INS promoter act
Cc1ccccc1N1C(=O)CC(=O)N(c2ccccc2C)C1=O | -8
O=C(NCc1ccc(C(=O)N2CCC3(CC2)OCCO3)cc1)c1cccc(Br)c1 | 227*
O=c1c2ccccc2nc(-c2ccco2)n1-c1cccnc1 | -3
CCOC(=O)c1cc(CC)sc1/N=C/C1C(=O)NC(=S)NC1=O | 295*
CN1/C(=C\C=C2C(=O)NC(=O)NC2=O)C(C)(C)c2ccccc21 | 0
C[N+](C)(C)c1ccccc1 | 7
OC(CNC1CCCCC1)C(F)(F)F (centres undefined) | -7
C=CCn1c(O)c(C(CC)=NC(C)c2ccccc2)c(=O)[nH]c1=O (centres undefined) | -2
Nc1ccc(Cl)cc1C(=O)c1ccccc1Cl | 433*
CC1(C)COC(Nc2ccc(Cl)cc2)=N1 | 5
COP(=O)(OC)C(NC(=O)/C=C/c1ccccc1)C(Cl)(Cl)Cl (centres undefined) | 3
O=C1C2CCN(CC2)C1Cc1ccc(OCCOc2ccccc2)cc1 (centres undefined) | -8
Cc1ccc(CS(=O)(=O)CCC(=O)N2CCC3(CC2)OCCO3)cc1 | 9
CC1CCC/C=C/C2CC(O)CC2C(O)/C=C/C(=O)O1 (centres undefined) | 228*
O=C(COc1ccc(Cl)cc1)N1CCN(Cc2ccc([N+](=O)[O-])cc2)CC1 | 9
Brc1ccc(C2N3CCCN23)cc1 (centres undefined) | 508*
CCC1(C)OC(c2ccccc2)=C/C(=C/C=C2C(=O)NC(=O)NC2=O)O1 (centres undefined) | 7
COc1ccc(-n2c(Cc3cccc([N+](=O)[O-])c3)nc3ccccc3c2=O)cc1 | 3
Nc1ccc(C2(c3ccc(N)cc3)CCCCC2)cc1 | -7
CC(=O)N1N=C2C3CCN(CC3)C2C1c1cccc2ccccc12 (centres undefined) | 2
O=C1c2cccc3cccc(c23)C(=O)N1/N=C/c1c(O)n(-c2ccccc2)c(=O)[nH]c1=O | 5
Cc1cc2ccccc2c(=O)n1CC(=O)NCC(=O)N1CCC2(CC1)OCCO2 | -7
[O-][n+]1onc2c1CCC1N(O)CCC21O (centres undefined) | 231
CN(C)CCCN=Cc1c(O)n(CCc2ccccc2)c(=O)[nH]c1=O | -7
Cc1cc(NC(=O)CCl)no1 | -7
CCOC(=O)c1ccc(N=Cc2c(O)n(-c3ccccc3F)c(=S)[nH]c2=O)cc1 | -3
Clc1cnc(Oc2ccc(Oc3ncc(Cl)cc3Cl)cc2)c(Cl)c1 | -3
Nc1nnc(CCN2CCCCC2)s1 | -36
Cc1ccc(Cc2c(C)nc3nc(SCC(=O)N4CCC5(CC4)OCCO5)nn3c2C)cc1 | 125*
O=C(CNS(=O)(=O)c1cccs1)N1CCC2(CC1)OCCO2 | 0
